Compound activity as filed in PubChem BioAssay.
In the library only some 1.2% were active in any assay of this set; here they are far more common.
RAD52 anneal inh: blocks human RAD52 DNA annealing; P43351; recombinant RAD52 DNA annealing, FRET fluorescence; inhibition, % at 18.7 µM; 0.46% of 360,000 active;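 active = every replicate showing at least 50% inhibition; inconclusive = mean inhibition at least 50% but not in every replicate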
Glyco luc inh: N-linked glycosylation inhibition | D54 ERlucT glycosylation luciferase reporter, 24 h; percent of 100 nM tunicamycin response | reporter increase, % at 12.5 µM | 0.23% of 360,000 active;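 active = mean luciferase reporter signal, scaled so untreated is 0 and the glycosylation-blocking control 100, at or above a set limit in every replicate; inconclusive = mean reaches the limit but not every replicate does; inactive = mean below the limit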;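 also: luciferase carries N-glycosylation sites so blocking glycosylation raises the light; 0% = median of neutral control wells and 100% = median of 100 nM tunicamycin wells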
MLL AF4-AF9 inh: inhibitors of human MLL-AF4/AF9 interaction. P42568. AlphaScreen, biotin-AF4 peptide binding to FLAG-AF9. inhibition, % at 10 µM. 0.47% of 350,000 active. AID 651704;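 active = every replicate reaching a set inhibition limit, whatever the replicate mean, cut at about 25% in these data; inconclusive = mean inhibition reaches that limit but some replicates miss it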;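 also: 0% = plate neutral control median and 100% = total signal loss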
Target sequence (P42568 whole entry, looked up): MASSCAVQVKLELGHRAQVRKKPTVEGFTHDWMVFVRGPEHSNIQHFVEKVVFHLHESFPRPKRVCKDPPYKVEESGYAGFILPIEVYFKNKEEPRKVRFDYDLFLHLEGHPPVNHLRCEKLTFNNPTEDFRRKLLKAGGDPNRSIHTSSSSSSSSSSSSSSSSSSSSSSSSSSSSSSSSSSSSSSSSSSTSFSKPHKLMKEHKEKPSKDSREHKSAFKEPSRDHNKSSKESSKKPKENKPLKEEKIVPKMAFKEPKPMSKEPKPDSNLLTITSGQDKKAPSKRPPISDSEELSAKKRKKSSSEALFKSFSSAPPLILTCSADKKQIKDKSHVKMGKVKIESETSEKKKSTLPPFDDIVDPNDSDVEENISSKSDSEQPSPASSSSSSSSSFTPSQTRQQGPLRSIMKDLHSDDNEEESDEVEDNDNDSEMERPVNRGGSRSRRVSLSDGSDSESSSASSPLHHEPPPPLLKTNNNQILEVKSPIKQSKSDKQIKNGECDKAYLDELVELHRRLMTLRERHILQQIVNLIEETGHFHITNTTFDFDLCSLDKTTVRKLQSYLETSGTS
NSD2 inh: NSD2 (human) methyltransferase inhibition. O96028. NSD2 peptide methylation, AlphaScreen, 120 min. inhibition, % at 12.5 µM. AID 743445. 0.54% of 310,000 active; in the data active = inhibition above about 50%
RAD54 inh: inhibitors of human RAD54 branch migration. Q92698. RAD54 Holliday junction branch migration, FAM/BHQ fluorescence. inhibition, % at 10.4 µM. 0.14% of 360,000 active. AID 602329;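 active = mean normalized replicate activity at least 40 and at least half of replicates scoring 40 or more; inconclusive = only one of the two criteria met; inactive = mean below 40 and under half of replicates reaching 40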;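 also: 0% = median of neutral control wells and 100% = median of positive control wells; inhibitors cause a drop in the FAM fluorescence signal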
FN deposition inh: fibronectin deposition inhibition; 0.086% of 350,000 active; AH1F fibroblasts, Alexa488-fibronectin deposition fluorescence, overnight; inhibition, % at 12.6 µM;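 active = mean inhibition across replicates of 30% or more, regardless of how many single replicates reach that level; inconclusive = mean under 30% yet at least half of replicates reach 30%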;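 also: positive control wells lacked labelled fibronectin entirely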
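Schedule: 1 h cell adhesion before compound, then overnight fibronectin incubation; test system: AH1F fibroblast monolayer depositing Alexa488-labelled fibronectin into matrix; quantity: 10000 AH1F cells per well; probe or stimulus: fluorescent fibronectin at 24 nM final; signal: fluorescence, ex 485 nm, em 525 nm; evaluation: percent inhibition as loss of matrix-bound fibronectin fluorescence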
Rad54 DNA ctr: DNA binding artifact in Rad54 counter-screen | shares compounds with RAD54 inh | 8% of 460 active | AC50, µM (top dose mostly 35 µM), for the others: top-dose activity change, negative = DNA binding | Acridine orange-DNA displacement, fluorescence polarization, 20 min;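 active = signal drop giving an AC50 within twice the top valid tested concentration of each sample, actives reach about 35 µM in these data; inactive = activity opposite to expected, plus the rest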;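 also: polarization loss reports compound binding to salmon sperm DNA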
An asterisk follows results filed as active.

`Cc1ccnc(Nc2nc(-c3sc(C)nc3C)cs2)c1` gave RAD52 anneal inh -15.3, Glyco luc inh 5.8, MLL AF4-AF9 inh 5.7, NSD2 inh 8.2, RAD54 inh inconclusive, FN deposition inh 5.8 and Rad54 DNA ctr -4.5%.
Cc1nc2ccccc2c2oc(C(=O)NCCN3CCCCC3C)cc12 (centres undefined) was read as RAD52 anneal inh -5.3, Glyco luc inh 17.9, MLL AF4-AF9 inh -5.8, RAD54 inh 52.4*, FN deposition inh -8.1 and Rad54 DNA ctr -18.9%.
`COc1ccc(C#Cc2ccc([C@H]3[C@H](CO)N4CCCCN(C)C[C@@H]34)cc2)cc1` gave RAD52 anneal inh 63.3*, MLL AF4-AF9 inh 4.7, RAD54 inh 3.3 and FN deposition inh -4.5.
`C[C@@H]1CCCCO[C@H](CN(C)Cc2ccc3c(c2)OCO3)[C@H](C)CN([C@H](C)CO)C(=O)c2cc(N(C)C)ccc2O1` gave RAD52 anneal inh 3.5, MLL AF4-AF9 inh 5.6 and RAD54 inh 7.7.
`Cc1ccc2[nH]c(=O)c3cc(C(=O)NCCN4CCN(C)CC4)sc3c2c1` gave RAD52 anneal inh 26.1, Glyco luc inh 10.0, MLL AF4-AF9 inh 2.6, RAD54 inh 57.3*, FN deposition inh 1.8 and Rad54 DNA ctr -13.3%.
For CN1c2ccc(-c3ccccc3F)cc2[C@H]2[C@H](CCN2S(=O)(=O)c2ccccc2)[C@@H]1CO the results were RAD52 anneal inh 13.4, MLL AF4-AF9 inh -0.2, RAD54 inh -10.2 and FN deposition inh -1.5.
Screening C[C@@H]1CCCCO[C@H](CN(C)C(=O)Nc2ccccc2)[C@@H](C)CN([C@@H](C)CO)C(=O)c2cc(NS(=O)(=O)c3cn(C)cn3)ccc2O1 returned RAD52 anneal inh 2.1, MLL AF4-AF9 inh 0.5, RAD54 inh -1.4 and FN deposition inh 3.3.
`COc1ccccc1NC(=O)CNC(=O)c1ccccc1` gave Glyco luc inh 0.6, NSD2 inh 2.0, RAD54 inh 51.7* and Rad54 DNA ctr -13.6%.
For CO[C@@H]1CN(C)C(=O)c2cc(NS(=O)(=O)c3c(C)noc3C)ccc2OC[C@H](C)NC[C@@H]1C the results were RAD52 anneal inh -17.0, MLL AF4-AF9 inh -0.5, RAD54 inh -8.1 and FN deposition inh 15.2.
For O=C(C[C@@H]1C[C@@H]2c3cc(NS(=O)(=O)c4ccc(F)cc4)ccc3O[C@@H]2[C@@H](CO)O1)NCc1cc(F)ccc1F the results were RAD52 anneal inh -9.1, MLL AF4-AF9 inh 1.9, RAD54 inh 0.6 and FN deposition inh 13.9.
For Cc1nc(N2CCN(Cc3ccccc3)CC2)nc2c1C(=O)CC(c1ccco1)C2 (centres undefined) the results were Glyco luc inh -5.3, NSD2 inh 1.4 and RAD54 inh -1.6.
Screening Cc1c(C(=O)Nc2ccc(S(=O)(=O)N(C)C3CCN(C)CC3)cc2)oc2ccccc12 returned RAD52 anneal inh 30.2, Glyco luc inh 3.6, MLL AF4-AF9 inh 10.7, NSD2 inh 3.3, RAD54 inh 5.5 and FN deposition inh 7.9.
Screening COc1cc2nc(N3CCNCC3)nc(N)c2cc1OC returned Glyco luc inh -21.5, NSD2 inh 0.9, RAD54 inh 64.2*, FN deposition inh -1.1 and Rad54 DNA ctr -9.3%.
For COc1ccc(C(=O)Nc2ccc3nc(N4CCN(C)CC4)cc(C)c3c2)c(OC)c1 the results were RAD52 anneal inh 31.4, Glyco luc inh -4.4, MLL AF4-AF9 inh -11.1, NSD2 inh -6.8, RAD54 inh 51.0*, FN deposition inh -3.0 and Rad54 DNA ctr 6.9%.
For CO[C@@H]1CN(C)C(=O)c2cc(NC(C)=O)ccc2OC[C@H](C)N(C(=O)C2CCCCC2)C[C@H]1C the results were FN deposition inh -0.4.
Screening O=C(Nc1cc(F)ccc1F)N1C[C@@H]2[C@H](c3ccccc31)[C@H](CO)N2C(=O)c1ccccc1 returned RAD52 anneal inh 7.1, MLL AF4-AF9 inh -10.9 and RAD54 inh -1.4.
